Test results as given in ChEMBL document CHEMBL2311457, “Identification of bacteria-selective threonyl-tRNA synthetase substrate inhibitors by structure-based design” (J Med Chem, 2013).
In brackets after ≈: the same amount, converted by molar mass.

Columns and labels:
Threonine--tRNA ligase = target: T1, Threonine--tRNA ligase (Yersinia pestis, UniProt Q8ZDW5); assay: Binding affinity to Yersinia pestis ThrRS by coupled spectrophotometry
T1 sequence (Q8ZDW5 whole entry): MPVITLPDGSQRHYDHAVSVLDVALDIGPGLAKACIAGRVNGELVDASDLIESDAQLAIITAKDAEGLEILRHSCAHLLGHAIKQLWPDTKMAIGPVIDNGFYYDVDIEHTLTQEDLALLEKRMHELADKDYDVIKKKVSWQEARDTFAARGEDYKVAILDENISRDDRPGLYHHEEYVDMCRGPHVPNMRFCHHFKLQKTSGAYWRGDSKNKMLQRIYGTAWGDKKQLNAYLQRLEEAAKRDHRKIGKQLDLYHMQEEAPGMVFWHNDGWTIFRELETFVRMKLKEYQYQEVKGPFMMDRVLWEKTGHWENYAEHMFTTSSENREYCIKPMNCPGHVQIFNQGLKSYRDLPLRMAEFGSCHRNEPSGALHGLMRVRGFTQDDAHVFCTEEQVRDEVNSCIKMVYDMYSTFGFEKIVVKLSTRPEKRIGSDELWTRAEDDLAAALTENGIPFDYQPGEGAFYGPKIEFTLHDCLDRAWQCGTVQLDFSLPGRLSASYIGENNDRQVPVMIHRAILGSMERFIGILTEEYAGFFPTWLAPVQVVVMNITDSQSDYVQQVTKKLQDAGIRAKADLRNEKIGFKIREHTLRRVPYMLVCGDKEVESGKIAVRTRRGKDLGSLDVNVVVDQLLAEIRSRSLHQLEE
Summary of the method: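 Coupled spectrophotometric (MESG) readout of pyrophosphate release during adenylation; L-serine 200 mM as surrogate substrate, 4 mM ATP, 5 nM enzyme, Tris pH 7.6, MgCl₂, KCl, DTT, 2% DMSO. Inhibitor 16-point 2-fold series, 50 μM–1.5 nM, normalised to no-inhibitor and no-enzyme controls. IC50 from 4-parameter fit; Ki by bisubstrate Cheng–Prusoff.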

[1] = Binding affinity to Escherichia coli ThrRS by coupled spectrophotometry
Summary of the method: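 Coupled spectrophotometric assay following pyrophosphate released during ATP-dependent adenylation, read out through MESG with inorganic pyrophosphatase and purine nucleoside phosphorylase. Buffer was 60 mM Tris pH 7.6, 10 mM MgCl₂, 20 mM KCl, 0.5 mM DTT, 2% DMSO, with 4 mM ATP, 200 mM L-serine as surrogate substrate and 5 nM enzyme.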

[2] = tested on: Burkholderia thailandensis; assay: Antimicrobial activity against isogenic amrAB-oprA/bpeAB-oprB double knockout Burkholderia thailandensis E264 measured after overnight incubation by alamarBlue assay; assay type: functional
[3] = tested on: Burkholderia thailandensis; assay: Antimicrobial activity against wild type Burkholderia thailandensis E264 measured after overnight incubation by alamarBlue assay; assay type: functional
Haemophilus influenzae = assay: Antimicrobial activity against wild type Haemophilus influenzae ATCC 31517 measured after overnight incubation by alamarBlue assay; assay type: functional
Summary of the method: (§1)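 Broth microdilution per CLSI; DMSO stocks at 6.4 mg/mL, serially diluted and added 1:50 to inoculated medium for final 0.063–128 μg/mL. Inoculum about 5 × 10⁵ CFU/mL, checked by plating. Overnight at 37 °C; H. influenzae grown in Haemophilus test medium broth with 5% CO₂. alamarBlue added for 1 h; MIC read as the lowest concentration with no visible color change.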

Escherichia coli [4] = assay: Antimicrobial activity against Escherichia coli BW25113 expressing TolC Leu13-Ala480 deletion mutant measured after overnight incubation by alamarBlue assay; assay type: functional
Escherichia coli [5] = assay: Antimicrobial activity against Escherichia coli BAS849 expressing Imp Thr332-Tyr354 deletion mutant measured after overnight incubation by alamarBlue assay; assay type: functional
Escherichia coli [6] = assay: Antimicrobial activity against wild type Escherichia coli ATCC 25922 measured after overnight incubation by alamarBlue assay; assay type: functional; summary of the method: as §1
[7] = Binding affinity to Burkholderia thailandensis ThrRS by coupled spectrophotometry
[8] = target: T2, Threonine--tRNA ligase 1, cytoplasmic (Homo sapiens, UniProt P26639); assay: Binding affinity to human cytoplasmic ThrRS by coupled spectrophotometry
T2 sequence (P26639 whole entry): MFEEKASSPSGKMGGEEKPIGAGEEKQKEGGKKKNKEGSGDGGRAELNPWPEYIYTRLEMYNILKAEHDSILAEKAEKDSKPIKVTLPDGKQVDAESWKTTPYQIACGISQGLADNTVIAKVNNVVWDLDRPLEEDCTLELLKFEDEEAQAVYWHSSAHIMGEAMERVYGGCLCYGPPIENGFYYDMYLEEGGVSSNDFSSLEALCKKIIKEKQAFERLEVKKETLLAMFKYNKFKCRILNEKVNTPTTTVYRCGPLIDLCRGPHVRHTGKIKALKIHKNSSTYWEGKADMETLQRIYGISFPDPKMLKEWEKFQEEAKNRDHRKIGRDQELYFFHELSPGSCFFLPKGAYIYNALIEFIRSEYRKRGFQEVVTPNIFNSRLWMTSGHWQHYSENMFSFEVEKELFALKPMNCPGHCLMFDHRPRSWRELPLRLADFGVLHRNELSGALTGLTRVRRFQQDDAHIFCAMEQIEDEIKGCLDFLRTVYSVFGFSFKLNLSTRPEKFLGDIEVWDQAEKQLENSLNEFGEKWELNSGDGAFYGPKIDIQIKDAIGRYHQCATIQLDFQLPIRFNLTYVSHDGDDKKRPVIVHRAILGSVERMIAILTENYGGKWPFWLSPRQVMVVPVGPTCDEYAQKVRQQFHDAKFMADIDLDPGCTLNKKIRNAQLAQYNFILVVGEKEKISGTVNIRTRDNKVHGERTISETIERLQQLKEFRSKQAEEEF

| Compound | Ki (Threonine--tRNA ligase) | Ki [1] | MIC [2] | MIC [3] | MIC (Haemophilus influenzae) | MIC (Escherichia coli [4]) | MIC (Escherichia coli [5]) | MIC (Escherichia coli [6]) | Ki [7] | Ki [8] |
| --- | --- | --- | --- | --- | --- | --- | --- | --- | --- | --- |
| C[C@@H](N)[C@H](N)C(=O)NS(=O)(=O)/C=C/c1cccc(-c2cc(N)ncn2)c1 | > 50000 nM | > 50000 nM |  |  |  |  |  |  |  |  |
| C[C@@H](O)[C@H](N)C(=O)NS(=O)(=O)OC[C@@H]1O[C@H](n2cnc3c(N)ncnc32)[C@@H](O)[C@H]1O | 9.8 nM | 13.1 nM | 64 µg/mL (≈ 143 µM) | > 128 µg/mL | > 128 µg/mL | > 128 µg/mL | > 128 µg/mL | > 128 µg/mL | 2.8 nM |  |
| C[C@@H](O)[C@H](N)C(=O)NS(=O)(=O)c1cccc(-c2ccc3c(N)ncnc3c2)c1 | 2.2 nM | 2.9 nM | 8 µg/mL (≈ 19.9 µM) | > 128 µg/mL | 16 µg/mL (≈ 39.9 µM) | 64 µg/mL (≈ 159 µM) | > 128 µg/mL | > 128 µg/mL | 0.9 nM |  |
| C[C@@H](O)[C@H](N)C(=O)NS(=O)(=O)c1cccc(-c2ccc3c(N)nc(N)nc3c2)c1 | 8.2 nM | 10.7 nM | 4 µg/mL (≈ 9.6 µM) | > 128 µg/mL | 32 µg/mL (≈ 76.8 µM) | 64 µg/mL (≈ 154 µM) | > 128 µg/mL | > 128 µg/mL | 2.9 nM |  |
| C[C@@H](O)[C@H](N)C(=O)NS(=O)(=O)c1cccc(-c2ccc3c(N)nc(Cl)nc3c2)c1 | 0.7 nM | 0.8 nM | 32 µg/mL (≈ 73.4 µM) | > 128 µg/mL | 8 µg/mL (≈ 18.4 µM) | 16 µg/mL (≈ 36.7 µM) | 128 µg/mL (≈ 294 µM) | > 128 µg/mL | 0.3 nM |  |
| Cc1nc(N)c2ccc(-c3cccc(S(=O)(=O)NC(=O)[C@@H](N)[C@@H](C)O)c3)cc2n1 | 9.3 nM | 17.2 nM |  |  |  |  |  |  | 12.2 nM |  |
| C[C@@H](O)[C@H](N)C(=O)NS(=O)(=O)c1cccc(-c2ccc3c(N)nc(Cl)cc3c2)c1 | 25 nM | 20 nM |  |  |  |  |  |  | 23 nM |  |
| C[C@@H](O)[C@H](N)C(=O)NS(=O)(=O)c1cccc(-c2ccc3c(N)nccc3c2)c1 | 115 nM | 90 nM |  |  |  |  |  |  | 89 nM |  |
| C[C@@H](O)[C@H](N)C(=O)NS(=O)(=O)c1ccc2ccc(-c3cc(N)ncn3)cc2c1 | 2 nM | 2.7 nM | 4 µg/mL (≈ 9.96 µM) | > 128 µg/mL | 4 µg/mL (≈ 9.96 µM) | 64 µg/mL (≈ 159 µM) | > 128 µg/mL | > 128 µg/mL | 0.7 nM |  |
| C[C@@H](O)[C@H](N)C(=O)NS(=O)(=O)/C=C/c1cccc(-c2cc(N)ncn2)c1 | 1.8 nM | 2.7 nM | 32 µg/mL (≈ 84.8 µM) | > 128 µg/mL | 8 µg/mL (≈ 21.2 µM) | 64 µg/mL (≈ 170 µM) | > 128 µg/mL | > 128 µg/mL | 1.1 nM |  |
| C[C@@H](O)[C@H](N)C(=O)NS(=O)(=O)c1ccc2ccc(-c3ncnc4[nH]ccc34)cc2c1 | 1.8 nM | 2.4 nM | 32 µg/mL (≈ 75.2 µM) | > 128 µg/mL | 16 µg/mL (≈ 37.6 µM) | 16 µg/mL (≈ 37.6 µM) | > 128 µg/mL | > 128 µg/mL | 0.6 nM |  |
| C[C@@H](O)[C@H](N)C(=O)NS(=O)(=O)N1CCc2ccc(-c3ncnc4[nH]ccc34)cc2C1 | 5.7 nM | 9.5 nM |  |  |  |  |  |  | 4 nM |  |
| C[C@@H](O)[C@H](N)C(=O)NS(=O)(=O)c1cccc(-c2ccc3c(c2)CNC3=O)c1 | 3.9 nM | 7.7 nM |  |  |  |  |  |  | 7.4 nM |  |
| C[C@@H](O)[C@H](N)C(=O)NS(=O)(=O)c1cccc(-c2ccc3[nH]nc(Cl)c3c2)c1 | 39 nM | 52 nM |  |  |  |  |  |  | 77 nM |  |
| C[C@@H](O)[C@H](N)C(=O)NS(=O)(=O)c1ccc(Oc2ccccc2)cc1 | 33100 nM | 36500 nM |  |  |  |  |  |  | 193000 nM |  |
| Cc1n[nH]c2ccc(-c3cccc(S(=O)(=O)NC(=O)[C@@H](N)[C@@H](C)O)c3)cc12 | 83 nM | 127 nM |  |  |  |  |  |  | 143 nM |  |
| C[C@@H](O)[C@H](N)C(=O)NS(=O)(=O)c1cccc(-c2ccc3[nH]ncc3c2)c1 | 132 nM | 182 nM |  |  |  |  |  |  | 164 nM | > 50000 nM |
| C[C@@H](O)[C@H](N)C(=O)NCc1cccc(-c2ccc3c(N)nc(Cl)nc3c2)c1 | 436 nM | 329 nM |  |  |  |  |  |  | 140 nM |  |
| C[C@@H](O)[C@H](N)C(=O)NNc1cccc(-c2ccc3c(N)nc(Cl)nc3c2)c1 | 70 nM | 136 nM |  |  |  |  |  |  | 34 nM |  |
| C[C@@H](O)[C@H](N)CNS(=O)(=O)c1cccc(-c2ccc3c(N)nc(Cl)nc3c2)c1 | > 50000 nM | > 50000 nM |  |  |  |  |  |  |  | > 50000 nM |
| C[C@@H](O)[C@H](N)C(=O)N(C)S(=O)(=O)c1cccc(-c2ccc3c(c2)CNC3=O)c1 | > 50000 nM | > 50000 nM |  |  |  |  |  |  |  | > 50000 nM |
| CC[C@@H](O)[C@H](N)C(=O)NS(=O)(=O)/C=C/c1cccc(-c2cc(N)ncn2)c1 | 2.7 nM | 4.3 nM |  |  |  |  |  |  | 14.1 nM |  |
| CC(C)[C@@H](O)[C@H](N)C(=O)NS(=O)(=O)/C=C/c1cccc(-c2cc(N)ncn2)c1 | 22.5 nM | 32.4 nM |  |  |  |  |  |  | 588 nM |  |
| C[C@@H](O)[C@H](O)C(=O)NS(=O)(=O)/C=C/c1cccc(-c2cc(N)ncn2)c1 | > 50000 nM | > 50000 nM |  |  |  |  |  |  |  | > 50000 nM |
